Reference: ChEMBL document CHEMBL5034013, “Discovery of VNRX-7145 (VNRX-5236 Etzadroxil): An Orally Bioavailable β-Lactamase Inhibitor for Enterobacterales Expressing Ambler Class A, C, and D Enzymes” (J Med Chem, 2021)
pIC50: −log10 of the molar value.

Assays:
[1] = tested on: Escherichia coli; assay: Antibacterial activity against Escherichia coli expressing TEM-1/SHV-12 assessed as concentration required to restore ceftibuten activity incubated for 16 to 20 hrs in presence of 1 ug/ml ceftibuten by broth microdilution method; format: functional; conditions: time 16-20 hrs
[2] = tested on: Escherichia coli; assay: Antibacterial activity against Escherichia coli expressing CTX-M-2 assessed as concentration required to restore ceftibuten activity incubated for 16 to 20 hrs in presence of 1 ug/ml ceftibuten by broth microdilution method; format: functional; conditions: time 16-20 hrs
[3] = Inhibition of bacterial beta-lactamase SHV-5 using cefotaxime as substrate preincubated for 15 mins followed by substrate addition and measured after 10 mins by spectrophotometric analysis; set-up: species or system Bacteria
Procedure, shortened: (§1)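 IC50 is the mean of duplicate runs on separate days. A run was repeated automatically if it differed by more than 20% from the previous result.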

[4] = Inhibition of bacterial beta-lactamase KPC-2 using imipenem as substrate preincubated for 15 mins followed by substrate addition and measured after 10 mins by spectrophotometric analysis; set-up: species or system Bacteria; procedure, shortened: as §1
[5] = tested on: Escherichia coli; assay: Antibacterial activity against Escherichia coli expressing CTX-M-15/TEM-1 assessed as concentration required to restore ceftibuten activity incubated for 16 to 20 hrs in presence of 1 ug/ml ceftibuten by broth microdilution method; format: functional; conditions: time 16-20 hrs
[6] = tested on: Klebsiella pneumoniae; assay: Antibacterial activity against Klebsiella pneumoniae expressing SHV-12/TEM-1 assessed as concentration required to restore ceftibuten activity incubated for 16 to 20 hrs in presence of 1 ug/ml ceftibuten by broth microdilution method; format: functional; conditions: time 16-20 hrs
[7] = tested on: Escherichia coli; assay: Antibacterial activity against Escherichia coli 786978 expressing KPC assessed as concentration required to restore ceftibuten activity incubated for 16 to 20 hrs in presence of 1 ug/ml ceftibuten by broth microdilution method; format: functional; conditions: time 16-20 hrs
[8] = tested on: Klebsiella pneumoniae; assay: Antibacterial activity against Klebsiella pneumoniae 156309 expressing SHV-11/TEM-1/KPC-2 assessed as concentration required to restore ceftibuten activity incubated for 16 to 20 hrs in presence of 1 ug/ml ceftibuten by broth microdilution method; format: functional; conditions: time 16-20 hrs
[9] = tested on: Escherichia coli; assay: Antibacterial activity against Escherichia coli J53 expressing SHV-5/TEM-1/AmpC assessed as concentration required to restore ceftibuten activity incubated for 16 to 20 hrs in presence of 1 ug/ml ceftibuten by broth microdilution method; format: functional; conditions: time 16-20 hrs
[10] = tested on: Klebsiella pneumoniae; assay: Antibacterial activity against Klebsiella pneumoniae 196477 expressing AmpC/CMY-2/TEM-1/CTX-M-15 assessed as concentration required to restore ceftibuten activity incubated for 16 to 20 hrs in presence of 1 ug/ml ceftibuten by broth microdilution method; format: functional; conditions: time 16-20 hrs
[11] = tested on: Escherichia coli; assay: Antibacterial activity against Escherichia coli 664507 expressing OXA-48 assessed as concentration required to restore ceftibuten activity incubated for 16 to 20 hrs in presence of 1 ug/ml ceftibuten by broth microdilution method; format: functional; conditions: time 16-20 hrs
Procedure, shortened: (§2)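 Tested against a 25-strain challenge panel of clinical E. coli and K. pneumoniae isolates carrying ESBL (n = 5), KPC (n = 11), class C (n = 4) or OXA-48 (n = 5) β-lactamases. Ceftibuten was held at 1 μg/mL while the BLI concentration varied. The read-out was the BLI concentration that rescued ceftibuten activity.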

[12] = tested on: Klebsiella pneumoniae; assay: Antibacterial activity against Klebsiella pneumoniae expressing OXA-48 assessed as concentration required to restore ceftibuten activity incubated for 16 to 20 hrs in presence of 1 ug/ml ceftibuten by broth microdilution method; format: functional; conditions: time 16-20 hrs
[13] = tested on: Klebsiella pneumoniae; assay: Antibacterial activity against Klebsiella pneumoniae expressing TEM-1/SHV-12 assessed as concentration required to restore ceftibuten activity incubated for 16 to 20 hrs in presence of 1 ug/ml ceftibuten by broth microdilution method; format: functional; conditions: time 16-20 hrs
[14] = tested on: Klebsiella pneumoniae; assay: Antibacterial activity against Klebsiella pneumoniae expressing SHV-5/KPC-2/TEM-1 assessed as concentration required to restore ceftibuten activity incubated for 16 to 20 hrs in presence of 1 ug/ml ceftibuten by broth microdilution method; format: functional; conditions: time 16-20 hrs
[15] = tested on: Escherichia coli; assay: Antibacterial activity against Escherichia coli expressing AmpC/SHV-12/CTX-M-15/TEM-1 assessed as concentration required to restore ceftibuten activity incubated for 16 to 20 hrs in presence of 1 ug/ml ceftibuten by broth microdilution method; format: functional; conditions: time 16-20 hrs
[16] = tested on: Klebsiella pneumoniae; assay: Antibacterial activity against Klebsiella pneumoniae expressing SHV-1/TEM-1/KPC-2 assessed as concentration required to restore ceftibuten activity incubated for 16 to 20 hrs in presence of 1 ug/ml ceftibuten by broth microdilution method; format: functional; conditions: time 16-20 hrs
[17] = tested on: Klebsiella pneumoniae; assay: Antibacterial activity against Klebsiella pneumoniae expressing SHV-11/TEM-1/KPC-3 assessed as concentration required to restore ceftibuten activity incubated for 16 to 20 hrs in presence of 1 ug/ml ceftibuten by broth microdilution method; format: functional; conditions: time 16-20 hrs
[18] = tested on: Klebsiella pneumoniae; assay: Antibacterial activity against Klebsiella pneumoniae expressing SHV-12/TEM-1/KPC-2/AmpC assessed as concentration required to restore ceftibuten activity incubated for 16 to 20 hrs in presence of 1 ug/ml ceftibuten by broth microdilution method; format: functional; conditions: time 16-20 hrs
[19] = tested on: Klebsiella pneumoniae; assay: Antibacterial activity against Klebsiella pneumoniae expressing KPC-3/TEM-1/AmpC assessed as concentration required to restore ceftibuten activity incubated for 16 to 20 hrs in presence of 1 ug/ml ceftibuten by broth microdilution method; format: functional; conditions: time 16-20 hrs
[20] = tested on: Escherichia coli; assay: Antibacterial activity against Escherichia coli 849121 expressing KPC assessed as concentration required to restore ceftibuten activity incubated for 16 to 20 hrs in presence of 1 ug/ml ceftibuten by broth microdilution method; format: functional; conditions: time 16-20 hrs
[21] = tested on: Klebsiella pneumoniae; assay: Antibacterial activity against Klebsiella pneumoniae 845661 expressing KPC assessed as concentration required to restore ceftibuten activity incubated for 16 to 20 hrs in presence of 1 ug/ml ceftibuten by broth microdilution method; format: functional; conditions: time 16-20 hrs
[22] = tested on: Klebsiella pneumoniae; assay: Antibacterial activity against Klebsiella pneumoniae 845670 expressing KPC assessed as concentration required to restore ceftibuten activity incubated for 16 to 20 hrs in presence of 1 ug/ml ceftibuten by broth microdilution method; format: functional; conditions: time 16-20 hrs
[23] = tested on: Escherichia coli; assay: Antibacterial activity against Escherichia coli SI-P026TC expressing CMY-2/TEM-1 assessed as concentration required to restore ceftibuten activity incubated for 16 to 20 hrs in presence of 1 ug/ml ceftibuten by broth microdilution method; format: functional; conditions: time 16-20 hrs
[24] = tested on: Klebsiella pneumoniae; assay: Antibacterial activity against Klebsiella pneumonia 217917 expressing CMY-2/TEM-1 assessed as concentration required to restore ceftibuten activity incubated for 16 to 20 hrs in presence of 1 ug/ml ceftibuten by broth microdilution method; format: functional; conditions: time 16-20 hrs; procedure, shortened: as §2
[25] = tested on: Klebsiella pneumoniae; assay: Antibacterial activity against Klebsiella pneumonia DOV expressing OXA-48 assessed as concentration required to restore ceftibuten activity incubated for 16 to 20 hrs in presence of 1 ug/ml ceftibuten by broth microdilution method; format: functional; conditions: time 16-20 hrs; procedure, shortened: as §2
[26] = tested on: Klebsiella pneumoniae; assay: Antibacterial activity against Klebsiella pneumonia SI-C05 expressing OXA-48 assessed as concentration required to restore ceftibuten activity incubated for 16 to 20 hrs in presence of 1 ug/ml ceftibuten by broth microdilution method; format: functional; conditions: time 16-20 hrs; procedure, shortened: as §2
[27] = tested on: Escherichia coli; assay: Antibacterial activity against Escherichia coli 664520 expressing OXA-48 assessed as concentration required to restore ceftibuten activity incubated for 16 to 20 hrs in presence of 1 ug/ml ceftibuten by broth microdilution method; format: functional; conditions: time 16-20 hrs; procedure, shortened: as §2
[28] = Apparent permeability across apical to basolateral side in human Caco-2 cells at 5 uM measured after 2 hrs by LC-MS/MS method; format: ADME, cell-based; conditions: caco-2, 2 h
[29] = Apparent permeability across basolateral to apical side in human Caco-2 cells at 5 uM measured after 2 hrs by LC-MS/MS method; format: ADME, cell-based; conditions: caco-2, 2 h
[30] = AUC in mouse at 1.2 mg/kg, sc; format: ADME, organism-based; set-up: dose 1.2 mg/kg; conditions: in vivo
[31] = AUC in mouse at 12 mg/kg, sc; format: ADME, organism-based; set-up: dose 12 mg/kg; conditions: in vivo
Procedure, shortened: (§3)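 Single-dose pharmacokinetics of the parent BLI in mice given subcutaneously at 1.2, 12 and 38 mg/kg. The AUC is reported in mg∗h/L and was used to check dose proportionality. The study was run to choose dosing regimens for the murine ascending UTI efficacy model.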

[32] = AUC in mouse at 38 mg/kg, sc; format: ADME, organism-based; set-up: dose 38 mg/kg; conditions: in vivo; procedure, shortened: as §3
[33] = tested on: Escherichia coli; assay: In vivo antibacterial activity against Escherichia coli expressing TEM-1/CTX-M-15 infected in C3H/HeJ mouse assessed as log10 reduction in CFU in kidney administration of compound:ceftibuten 1:1 ratio at 1 to 300 mg/kg, sc every 12 hrs for 3 days starting from 4 days post infection and measured at 7 days post infection (reference value: 6.7 log10CFU); format: functional; conditions: dose 1-300 mg/kg; time 3 day
[34] = tested on: Escherichia coli; assay: In vivo antibacterial activity against Escherichia coli expressing TEM-1/CTX-M-15 infected in C3H/HeJ mouse assessed as log10 reduction in CFU in urine administration of compound:ceftibuten 1:1 ratio at 1 to 300 mg/kg, sc every 12 hrs for 3 days starting from 4 days post infection and measured at 7 days post infection (reference value: 6.7 log10CFU); format: functional; conditions: dose 1-300 mg/kg; time 3 day
[35] = tested on: Escherichia coli; assay: In vivo antibacterial activity against Escherichia coli expressing TEM-1/CTX-M-15 infected in C3H/HeJ mouse assessed as log10 reduction in CFU in bladder administration of compound:ceftibuten 1:1 ratio at 1 to 300 mg/kg, sc every 12 hrs for 3 days starting from 4 days post infection and measured at 7 days post infection (reference value: 5.8 log10CFU); conditions: dose 1-300 mg/kg; time 3 day

Q: Which Activity [1] does the source give for `CCC(=O)N[C@H]1Cc2cccc(C(=O)O)c2OB1O` [LEDABORBACTAM] here?
A: Its Activity is 0.03 µg/mL.

Q: What about the Activity [2] of the same compound?
A: The Activity was 0.004 µg/mL.

Q: What about the pIC50 [3] of the same compound?
A: The pIC50 was 6.90.

Q: And the pIC50 [4]?
A: Its pIC50 is 7.10.

Q: What about the Activity [5] of the same compound?
A: The Activity was 0.12 µg/mL.

Q: And the Activity [6]?
A: Its Activity is 0.06 µg/mL.

Q: And the Activity [7]?
A: The Activity was 0.5 µg/mL.

Q: What about the Activity [8] of the same compound?
A: Its Activity is 0.5 µg/mL.

Q: And the Activity [9]?
A: Its Activity is 0.03 µg/mL.

Q: And the Activity [10]?
A: The Activity was 0.016 µg/mL.

Q: And the Activity [11]?
A: Its Activity is 0.03 µg/mL.

Q: What about the Activity [12] of the same compound?
A: Its Activity is 1 µg/mL.

Q: And the Activity [13]?
A: The Activity was 0.016 µg/mL.

Q: What about the Activity [14] of the same compound?
A: Its Activity is “<=0.002 ug ml-1”.

Q: And the Activity [15]?
A: The Activity was 0.016 µg/mL.

Q: And the Activity [16]?
A: Its Activity is 1 µg/mL.

Q: What about the Activity [17] of the same compound?
A: Its Activity is 0.06 µg/mL.

Q: And the Activity [18]?
A: The Activity was 0.25 µg/mL.

Q: What about the Activity [19] of the same compound?
A: The Activity was 0.5 µg/mL.

Q: And the Activity [20]?
A: Its Activity is “<=0.002 ug ml-1”.

Q: What about the Activity [21] of the same compound?
A: The Activity was 2 µg/mL.

Q: What about the Activity [22] of the same compound?
A: Its Activity is “<=0.002 ug ml-1”.

Q: And the Activity [23]?
A: The Activity was 0.5 µg/mL.

Q: What about the Activity [24] of the same compound?
A: The Activity was 0.12 µg/mL.

Q: What about the Activity [25] of the same compound?
A: Its Activity is 0.016 µg/mL.

Q: What about the Activity [26] of the same compound?
A: The Activity was 0.03 µg/mL.

Q: What about the Activity [27] of the same compound?
A: Its Activity is 1 µg/mL.

Q: What about the Papp [28] of the same compound?
A: Its Papp is 0.11 10^-6 cm/s.

Q: And the Papp [29]?
A: Its Papp is 0.15 10^-6 cm/s.

Q: And the AUC [30]?
A: The AUC was 7.8 mg·h/L.

Q: And the AUC [31]?
A: The AUC was 76 mg·h/L.

Q: And the AUC [32]?
A: Its AUC is 250 mg·h/L.

Q: And the Activity [33]?
A: The Activity was 2 log10CFU/ml.

Q: And the Activity [34]?
A: Its Activity is 4 log10CFU/ml.

Q: What about the Activity [35] of the same compound?
A: The Activity was 3.2 log10CFU/ml.
